Laboratory results: ChEMBL document CHEMBL3098083, “Curcumin glucuronides: assessing the proliferative activity against human cell lines” (Bioorg Med Chem, 2014)

What was measured:
KBM5 [1] = test: Inhibition of TNF-induced NF-kappaB activation in human KBM5 cells at 50 uM preincubated for 4 hrs followed by TNF addition measured after 30 mins by EMSA relative to control; assay type: cell-based
In short: (§1)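 KBM-5 cells (IMDM, 15% FBS) were pretreated 4 h, then stimulated with bacteria-derived human recombinant TNF at 0.1 nM for 30 min. Nuclear extracts (15 μg protein) were incubated with 16 fmol 32P-labelled 45-mer HIV-LTR NF-κB oligonucleotide for 30 min at 37 °C. Complexes were resolved on 6.6% native polyacrylamide gels, and bands were quantified by phosphorimaging.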

KBM5 [2] = test: Inhibition of TNF-induced NF-kappaB activation in human KBM5 cells at 10 uM preincubated for 4 hrs followed by TNF addition measured after 30 mins by EMSA relative to control; assay type: cell-based; in short: as §1
[3] = Antiproliferative activity against human U266 cells after 72 hrs by MTT assay; assay type: functional, cell-based; conditions: U-266, 72 h
In short: (§2)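 Cells seeded at 5 × 10^3 per well in triplicate and exposed to 1, 5, 10, 25, 50, 100 or 200 μM for 72 h at 37 °C. MTT was added for 2 h, then SDS/DMF extraction buffer overnight, and A570 was read. Results are % viability, mean ± SD. Media: KBM-5 in IMDM/15% FBS; Jurkat and U266 in RPMI 1640; A549 in DMEM/10% FBS; all with penicillin/streptomycin.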

A549 = test: Antiproliferative activity against human A549 cells after 72 hrs by MTT assay; assay type: functional, cell-based; conditions: A549, 72 h; in short: as §2
Jurkat = test: Antiproliferative activity against human Jurkat cells after 72 hrs by MTT assay; assay type: functional, cell-based; in short: as §2
[4] = Antiproliferative activity against human KBM5 cells after 72 hrs by MTT assay; assay type: functional, cell-based; conditions: KBM5, 72 h; in short: as §2
KBM5 [5] = test: Inhibition of TNF-induced NF-kappaB activation in human KBM5 cells at 25 uM preincubated for 4 hrs followed by TNF addition measured after 30 mins by EMSA relative to control; assay type: cell-based; in short: as §1

Row | SMILES | fold change (FC) (KBM5 [1]) | fold change (FC) (KBM5 [2]) | IC50 [3] | IC50 (A549) | IC50 (Jurkat) | IC50 [4] | fold change (FC) (KBM5 [5])
1 | COc1cc(/C=C/C(=O)/C=C(O)/C=C/c2ccc(O[C@@H]3O[C@H](C(=O)O)[C@@H](O)[C@H](O)[C@H]3O)c(OC)c2)ccc1O[C@@H]1O[C@H](C(=O)O)[C@@H](O)[C@H](O)[C@H]1O | 5.5 | 5.6 | > 200 µM | > 200 µM | > 200 µM | > 200 µM | 5.6
2 | COc1cc(/C=C/C(O)=C/C(=O)/C=C/c2ccc(O[C@@H]3O[C@H](C(=O)O)[C@@H](O)[C@H](O)[C@H]3O)c(OC)c2)ccc1O | 5.1 | 5.3 | > 200 µM | > 200 µM | > 200 µM | > 200 µM | 5.3
3 | COc1cc(/C=C/C(=O)CC(=O)/C=C/c2ccc(O)c(OC)c2)ccc1O [CURCUMIN] | 0.8 | 3 | 7.57 µM | 17.3 µM | 4.29 µM | 3.84 µM | 1
